Results taken from ChEMBL document CHEMBL1154352, “Toll-like receptor 7 selective synthetic oligoribonucleotide agonists: synthesis and structure-activity relationship studies” (J Med Chem, 2009).
Active and inactive are the calls of the source. No cut-off for these calls is given here.

What was measured:
[1] = test system: PBMC; assay: Immunomodulatory activity in human PBMC assessed as induction of TNFalpha at 100 ug/ml after 24 hrs; assay type: functional, cell-based
Summary of the method: (§1)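 Human PBMCs plated at 5 × 10^6 cells/mL; compounds dissolved in PBS added at various concentrations, 37 °C for 24 h. Supernatant cytokines/chemokines quantified with human Luminex multiplex kit.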

[2] = target: T1, Toll-like receptor 7 (Homo sapiens) (UniProt Q9NYK1); assay: Activation of human TLR7 expressed in HEK293XL assessed as fold induction of NF-kappaB activity at 50 ug/ml after 18 hrs by reporter gene assay relative to control
T1 sequence (whole entry): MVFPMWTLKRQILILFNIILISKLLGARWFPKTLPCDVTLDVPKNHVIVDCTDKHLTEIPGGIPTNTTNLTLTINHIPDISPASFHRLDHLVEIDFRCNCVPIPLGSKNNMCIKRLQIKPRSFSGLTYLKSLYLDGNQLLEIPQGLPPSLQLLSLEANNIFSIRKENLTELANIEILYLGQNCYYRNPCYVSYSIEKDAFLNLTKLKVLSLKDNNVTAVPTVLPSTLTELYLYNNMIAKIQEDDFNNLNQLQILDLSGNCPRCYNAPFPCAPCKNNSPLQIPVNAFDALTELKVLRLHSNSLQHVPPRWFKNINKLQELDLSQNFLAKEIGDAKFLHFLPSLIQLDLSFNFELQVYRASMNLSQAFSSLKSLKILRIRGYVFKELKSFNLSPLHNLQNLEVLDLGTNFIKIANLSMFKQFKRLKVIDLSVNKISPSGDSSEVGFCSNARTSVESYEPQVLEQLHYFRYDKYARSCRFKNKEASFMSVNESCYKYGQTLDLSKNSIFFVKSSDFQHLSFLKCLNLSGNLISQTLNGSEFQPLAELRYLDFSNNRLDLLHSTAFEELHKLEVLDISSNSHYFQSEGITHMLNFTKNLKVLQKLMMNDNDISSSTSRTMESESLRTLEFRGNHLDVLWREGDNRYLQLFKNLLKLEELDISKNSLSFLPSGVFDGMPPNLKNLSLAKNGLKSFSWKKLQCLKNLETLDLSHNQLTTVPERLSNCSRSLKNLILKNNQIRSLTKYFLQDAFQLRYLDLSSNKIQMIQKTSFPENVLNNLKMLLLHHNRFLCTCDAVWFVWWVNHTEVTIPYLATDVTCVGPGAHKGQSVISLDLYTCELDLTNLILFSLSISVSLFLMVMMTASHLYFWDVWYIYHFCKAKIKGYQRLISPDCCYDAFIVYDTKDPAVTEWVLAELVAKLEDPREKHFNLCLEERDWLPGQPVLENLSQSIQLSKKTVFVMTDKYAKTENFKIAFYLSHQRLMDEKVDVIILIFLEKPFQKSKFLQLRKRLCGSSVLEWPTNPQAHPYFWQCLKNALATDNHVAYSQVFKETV
Summary of the method: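 HEK293 cells stably expressing human TLR7 or TLR8, transiently transfected with SEAP reporter plasmid; medium replaced, SIMRA compounds added, 18 h incubation. Supernatant SEAP measured by QuantiBlue; expressed as fold increase in NF-κB activity over PBS control. Tabulated data at 50 μg/mL, representative of three independent experiments.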

[3] = target: T2, Toll-like receptor 9 (Mus musculus) (UniProt Q9EQU3); assay: Activation of mouse TLR9 expressed in HEK293 assessed as induction of NF-kappaB activity reporter gene assay; assay type: cell-based
T2 sequence (whole entry): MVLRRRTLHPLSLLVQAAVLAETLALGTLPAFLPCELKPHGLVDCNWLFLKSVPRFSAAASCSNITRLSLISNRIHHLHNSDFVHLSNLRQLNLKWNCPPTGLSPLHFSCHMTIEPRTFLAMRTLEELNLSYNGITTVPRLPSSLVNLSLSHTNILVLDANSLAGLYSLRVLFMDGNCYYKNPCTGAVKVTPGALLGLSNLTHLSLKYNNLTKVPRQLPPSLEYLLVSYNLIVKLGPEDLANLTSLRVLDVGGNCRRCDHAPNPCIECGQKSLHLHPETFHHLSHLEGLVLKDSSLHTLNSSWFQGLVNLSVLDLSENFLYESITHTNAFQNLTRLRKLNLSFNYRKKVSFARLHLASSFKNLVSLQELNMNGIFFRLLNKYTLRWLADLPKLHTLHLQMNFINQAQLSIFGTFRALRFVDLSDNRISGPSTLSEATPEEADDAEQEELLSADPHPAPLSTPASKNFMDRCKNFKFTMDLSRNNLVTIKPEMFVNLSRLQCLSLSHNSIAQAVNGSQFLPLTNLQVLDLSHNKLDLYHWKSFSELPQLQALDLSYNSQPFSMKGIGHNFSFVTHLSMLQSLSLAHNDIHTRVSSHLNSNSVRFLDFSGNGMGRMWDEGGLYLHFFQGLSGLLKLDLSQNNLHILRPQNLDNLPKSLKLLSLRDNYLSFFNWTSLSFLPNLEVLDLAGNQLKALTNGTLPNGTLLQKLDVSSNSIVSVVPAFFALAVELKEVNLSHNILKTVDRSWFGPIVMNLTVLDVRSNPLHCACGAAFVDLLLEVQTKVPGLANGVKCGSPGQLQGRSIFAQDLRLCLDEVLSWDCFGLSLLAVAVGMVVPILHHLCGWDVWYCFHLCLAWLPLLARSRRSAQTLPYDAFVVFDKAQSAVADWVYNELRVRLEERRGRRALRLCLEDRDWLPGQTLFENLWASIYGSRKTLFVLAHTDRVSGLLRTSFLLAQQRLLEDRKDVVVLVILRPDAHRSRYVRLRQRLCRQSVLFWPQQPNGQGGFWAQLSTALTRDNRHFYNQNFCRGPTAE

[4] = target: Toll-like receptor 3 (Homo sapiens) (UniProt O15455); assay: Activation of human TLR3 expressed in HEK293 assessed as induction of NF-kappaB activity reporter gene assay; assay type: cell-based
[5] = species: Homo sapiens; assay: Ratio of human TLR7 activity to human TLR8 activity
Summary of the method: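 TLR7/TLR8 ratio computed from fold NF-κB (SEAP reporter) activation in HEK293 cells stably expressing human TLR7 versus TLR8, compounds at 50 μg/mL, 18 h exposure; representative of three independent experiments.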

[6] = test system: Splenocyte; assay: Immunomodulatory activity in C57BL/6 mouse splenocytes bearing TLR7 receptor assessed as IL6 release at 100 ug/ml after 24 hrs by ELISA; assay type: functional, cell-based
Summary of the method: (§2)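 C57BL/6 splenocytes in RPMI 1640 with 10% FBS, penicillin/streptomycin, 2 mM L-glutamine, plated at 5 × 10^6 cells/mL; compounds in PBS added, 37 °C for 24 h. Supernatant IL-12 and IL-6 by ELISA; representative of three independent experiments.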

[7] = test system: PBMC; assay: Immunomodulatory activity in human PBMC assessed as induction of IL12 at 100 ug/ml after 24 hrs; assay type: functional, cell-based; summary of the method: as §1
[8] = test system: Splenocyte; assay: Immunomodulatory activity in C57BL/6 mouse splenocytes bearing TLR7 receptor assessed as IL12 release at 100 ug/ml after 24 hrs by ELISA; assay type: functional, cell-based; summary of the method: as §2
[9] = test system: PBMC; assay: Immunomodulatory activity in human PBMC assessed as induction of IFN-alpha at 100 ug/ml after 24 hrs

Sequence of Toll-like receptor 3 (Homo sapiens) (O15455 whole entry): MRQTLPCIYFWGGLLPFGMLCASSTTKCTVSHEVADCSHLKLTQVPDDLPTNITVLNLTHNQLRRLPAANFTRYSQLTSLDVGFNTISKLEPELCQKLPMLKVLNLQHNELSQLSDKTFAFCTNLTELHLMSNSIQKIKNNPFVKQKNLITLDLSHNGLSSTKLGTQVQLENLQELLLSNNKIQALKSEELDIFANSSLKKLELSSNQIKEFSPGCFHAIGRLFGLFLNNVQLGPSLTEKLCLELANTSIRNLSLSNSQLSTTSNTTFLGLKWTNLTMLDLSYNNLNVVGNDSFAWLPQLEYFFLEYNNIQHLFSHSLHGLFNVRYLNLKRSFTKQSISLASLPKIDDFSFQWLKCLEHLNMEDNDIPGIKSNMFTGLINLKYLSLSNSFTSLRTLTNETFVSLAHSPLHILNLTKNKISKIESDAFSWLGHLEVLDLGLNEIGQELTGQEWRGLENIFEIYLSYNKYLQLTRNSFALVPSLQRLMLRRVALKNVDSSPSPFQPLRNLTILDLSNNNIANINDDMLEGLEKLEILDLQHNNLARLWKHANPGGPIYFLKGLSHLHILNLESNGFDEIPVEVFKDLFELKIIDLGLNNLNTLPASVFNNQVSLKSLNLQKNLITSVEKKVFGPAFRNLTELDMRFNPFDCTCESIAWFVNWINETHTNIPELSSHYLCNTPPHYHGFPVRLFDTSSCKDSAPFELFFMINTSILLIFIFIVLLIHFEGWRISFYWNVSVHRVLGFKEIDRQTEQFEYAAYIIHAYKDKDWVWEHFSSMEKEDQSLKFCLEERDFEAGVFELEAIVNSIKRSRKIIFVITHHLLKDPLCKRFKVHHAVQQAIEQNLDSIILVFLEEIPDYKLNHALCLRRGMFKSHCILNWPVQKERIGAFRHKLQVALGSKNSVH

| fold change (FC) [2] | Activity [3] | Activity [4] | Ratio [5] | Activity [6] | Activity [8] | SMILES | Activity [1] [pg/mL] | Activity [7] [pg/mL] | IFN-alpha [9] [pg/mL] |
| --- | --- | --- | --- | --- | --- | --- | --- | --- | --- |
| 30 | inactive | inactive | 50 | Active | Active | Nc1ccn([C@@H]2O[C@H](CO)[C@@H](OP(=O)(S)OC[C@H]3O[C@@H](n4ccc(=O)[nH]c4=O)[C@H](O)[C@@H]3OP(=O)(S)OC[C@H]3O[C@@H](n4ccc5c(=O)[nH]c(N)nc54)[C@H](O)[C@@H]3OP(=O)(S)OC[C@H]3O[C@@H](n4cnc5c(N)ncnc54)[C@H](O)[C@@H]3OP(=O)(S)OC[C@H]3O[C@@H](n4ccc(N)nc4=O)[C@H](O)[C@@H]3OP(=O)(S)OC[C@H]3O[C@@H](n4ccc5c(=O)[nH]c(N)nc54)[C@H](O)[C@@H]3OP(=O)(S)OC[C@H]3O[C@@H](n4cnc5c(N)ncnc54)[C@H](O)[C@@H]3OP(=O)(S)OC[C@H]3O[C@@H](n4ccc5c(=O)[nH]c(N)nc54)[C@H](O)[C@@H]3OP(=O)(S)OC[C@H]3O[C@@H](n4ccc(N)nc4=O)[C@H](O)[C@@H]3OP(=O)(S)OC[C@H]3O[C@@H](n4ccc(=O)[nH]c4=O)[C@H](O)[C@@H]3OP(=O)(S)OC[C@H]3O[C@@H](n4ccc(=O)[nH]c4=O)[C@H](O)[C@@H]3OP(=O)(S)OCC(O)COP(=O)(S)O[C@H]3[C@@H](O)[C@H](n4ccc(=O)[nH]c4=O)O[C@@H]3COP(=O)(S)O[C@H]3[C@@H](O)[C@H](n4ccc(=O)[nH]c4=O)O[C@@H]3COP(=O)(S)O[C@H]3[C@@H](O)[C@H](n4ccc(N)nc4=O)O[C@@H]3COP(=O)(S)O[C@H]3[C@@H](O)[C@H](n4ccc5c(=O)[nH]c(N)nc54)O[C@@H]3COP(=O)(S)O[C@H]3[C@@H](O)[C@H](n4cnc5c(N)ncnc54)O[C@@H]3COP(=O)(S)O[C@H]3[C@@H](O)[C@H](n4ccc5c(=O)[nH]c(N)nc54)O[C@@H]3COP(=O)(S)O[C@H]3[C@@H](O)[C@H](n4ccc(N)nc4=O)O[C@@H]3COP(=O)(S)O[C@H]3[C@@H](O)[C@H](n4cnc5c(N)ncnc54)O[C@@H]3COP(=O)(S)O[C@H]3[C@@H](O)[C@H](n4ccc5c(=O)[nH]c(N)nc54)O[C@@H]3COP(=O)(S)O[C@H]3[C@@H](O)[C@H](n4ccc(=O)[nH]c4=O)O[C@@H]3COP(=O)(S)O[C@H]3[C@@H](O)[C@H](n4ccc(N)nc4=O)O[C@@H]3CO)[C@H]2O)c(=O)n1 (stereo partly drawn) | 33.4 | 519 | 106 |
| 16.6 | inactive | inactive | 7.9 | Active | Active | Nc1ccn([C@@H]2O[C@H](COP(=O)(S)O[C@H]3[C@@H](O)[C@H](n4cnc5c(N)ncnc54)O[C@@H]3CO)[C@@H](OP(=O)(S)OC[C@H]3O[C@@H](n4ccc(=O)[nH]c4=O)[C@H](O)[C@@H]3OP(=O)(S)OC[C@H]3O[C@@H](n4ccc(=O)[nH]c4=O)[C@H](O)[C@@H]3OP(=O)(S)OC[C@H]3O[C@@H](n4ccc5c(=O)[nH]c(N)nc54)[C@H](O)[C@@H]3OP(=O)(S)OC[C@H]3O[C@@H](n4cnc5c(N)ncnc54)[C@H](O)[C@@H]3OP(=O)(S)OC[C@H]3O[C@@H](n4ccc(N)nc4=O)[C@H](O)[C@@H]3OP(=O)(S)OC[C@H]3O[C@@H](n4ccc5c(=O)[nH]c(N)nc54)[C@H](O)[C@@H]3OP(=O)(S)OC[C@H]3O[C@@H](n4cnc5c(N)ncnc54)[C@H](O)[C@@H]3OP(=O)(S)OC[C@H]3O[C@@H](n4ccc(=O)[nH]c4=O)[C@H](O)[C@@H]3OP(=O)(S)OC[C@H]3O[C@@H](n4ccc(=O)[nH]c4=O)[C@H](O)[C@@H]3OP(=O)(S)OCC(O)COP(=O)(S)O[C@H]3[C@@H](O)[C@H](n4ccc(=O)[nH]c4=O)O[C@@H]3COP(=O)(S)O[C@H]3[C@@H](O)[C@H](n4ccc(=O)[nH]c4=O)O[C@@H]3COP(=O)(S)O[C@H]3[C@@H](O)[C@H](n4cnc5c(N)ncnc54)O[C@@H]3COP(=O)(S)O[C@H]3[C@@H](O)[C@H](n4ccc5c(=O)[nH]c(N)nc54)O[C@@H]3COP(=O)(S)O[C@H]3[C@@H](O)[C@H](n4ccc(N)nc4=O)O[C@@H]3COP(=O)(S)O[C@H]3[C@@H](O)[C@H](n4cnc5c(N)ncnc54)O[C@@H]3COP(=O)(S)O[C@H]3[C@@H](O)[C@H](n4ccc5c(=O)[nH]c(N)nc54)O[C@@H]3COP(=O)(S)O[C@H]3[C@@H](O)[C@H](n4ccc(=O)[nH]c4=O)O[C@@H]3COP(=O)(S)O[C@H]3[C@@H](O)[C@H](n4ccc(=O)[nH]c4=O)O[C@@H]3COP(=O)(S)O[C@H]3[C@@H](O)[C@H](n4ccc(N)nc4=O)O[C@@H]3COP(=O)(S)O[C@H]3[C@@H](O)[C@H](n4cnc5c(N)ncnc54)O[C@@H]3CO)[C@H]2O)c(=O)n1 (stereo partly drawn) | 115 | 394 | 233 |
